From ChEMBL document CHEMBL1140055, “Mixed-lineage kinase 1 and mixed-lineage kinase 3 subtype-selective dihydronaphthyl[3,4-a]pyrrolo[3,4-c]carbazole-5-ones: optimization, mixed-lineage kinase 1 crystallography, and oral in vivo activity in 1-methyl-4-phenyltetrahydropyridine models” (J Med Chem, 2008)
Values belong to the compound of their own block, whether it stands above or below them. Activity calls are given as the source filed them. The rule behind the calls is not given here.

What was measured:
[1] = target: T1, Mitogen-activated protein kinase kinase kinase 9 (Homo sapiens, UniProt P80192); assay: Inhibition of GST-fused human MLK1 at 1 uM
Method in brief: (§1)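 Baculovirus-expressed GST fusions of human MLK1 or MLK3 kinase domain (50 ng MLK1, 100 ng MLK3), myelin basic protein substrate at 500 µg/mL.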
Target sequence in this assay (P80192 whole entry, looked up, the tested form may be a part): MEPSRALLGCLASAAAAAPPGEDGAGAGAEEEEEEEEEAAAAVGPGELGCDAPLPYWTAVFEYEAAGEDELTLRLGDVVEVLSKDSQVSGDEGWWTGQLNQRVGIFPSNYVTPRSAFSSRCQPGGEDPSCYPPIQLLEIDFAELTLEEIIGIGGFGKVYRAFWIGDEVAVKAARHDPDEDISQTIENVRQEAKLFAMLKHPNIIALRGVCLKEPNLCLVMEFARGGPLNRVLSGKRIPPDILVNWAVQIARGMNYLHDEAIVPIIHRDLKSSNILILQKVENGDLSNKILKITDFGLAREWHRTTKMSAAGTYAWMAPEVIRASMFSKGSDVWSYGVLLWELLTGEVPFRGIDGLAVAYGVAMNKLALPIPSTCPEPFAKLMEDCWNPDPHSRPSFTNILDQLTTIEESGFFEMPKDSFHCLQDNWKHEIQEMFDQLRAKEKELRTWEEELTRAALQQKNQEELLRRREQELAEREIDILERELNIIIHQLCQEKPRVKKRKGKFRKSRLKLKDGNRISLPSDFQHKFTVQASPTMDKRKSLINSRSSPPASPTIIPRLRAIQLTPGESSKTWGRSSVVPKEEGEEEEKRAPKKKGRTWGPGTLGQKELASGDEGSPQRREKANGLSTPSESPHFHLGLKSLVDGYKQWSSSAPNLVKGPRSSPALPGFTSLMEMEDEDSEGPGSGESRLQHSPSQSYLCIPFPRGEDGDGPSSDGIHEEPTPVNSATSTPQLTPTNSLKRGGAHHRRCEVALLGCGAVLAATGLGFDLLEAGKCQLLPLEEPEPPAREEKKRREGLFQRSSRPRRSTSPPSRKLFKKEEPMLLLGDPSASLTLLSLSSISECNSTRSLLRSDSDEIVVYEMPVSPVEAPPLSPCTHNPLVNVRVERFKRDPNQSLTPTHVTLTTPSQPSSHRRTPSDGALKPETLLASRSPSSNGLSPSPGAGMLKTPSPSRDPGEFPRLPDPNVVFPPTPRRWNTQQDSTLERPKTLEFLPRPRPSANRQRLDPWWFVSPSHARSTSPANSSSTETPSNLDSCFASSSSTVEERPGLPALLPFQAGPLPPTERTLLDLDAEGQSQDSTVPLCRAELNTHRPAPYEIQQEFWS

[2] = target: T2, Mitogen-activated protein kinase kinase kinase 11 (Homo sapiens, UniProt Q16584); assay: Inhibition of GST-fused human MLK3 at 1 uM; method in brief: as §1
Target sequence in this assay (Q16584 whole entry, looked up, the tested form may be a part): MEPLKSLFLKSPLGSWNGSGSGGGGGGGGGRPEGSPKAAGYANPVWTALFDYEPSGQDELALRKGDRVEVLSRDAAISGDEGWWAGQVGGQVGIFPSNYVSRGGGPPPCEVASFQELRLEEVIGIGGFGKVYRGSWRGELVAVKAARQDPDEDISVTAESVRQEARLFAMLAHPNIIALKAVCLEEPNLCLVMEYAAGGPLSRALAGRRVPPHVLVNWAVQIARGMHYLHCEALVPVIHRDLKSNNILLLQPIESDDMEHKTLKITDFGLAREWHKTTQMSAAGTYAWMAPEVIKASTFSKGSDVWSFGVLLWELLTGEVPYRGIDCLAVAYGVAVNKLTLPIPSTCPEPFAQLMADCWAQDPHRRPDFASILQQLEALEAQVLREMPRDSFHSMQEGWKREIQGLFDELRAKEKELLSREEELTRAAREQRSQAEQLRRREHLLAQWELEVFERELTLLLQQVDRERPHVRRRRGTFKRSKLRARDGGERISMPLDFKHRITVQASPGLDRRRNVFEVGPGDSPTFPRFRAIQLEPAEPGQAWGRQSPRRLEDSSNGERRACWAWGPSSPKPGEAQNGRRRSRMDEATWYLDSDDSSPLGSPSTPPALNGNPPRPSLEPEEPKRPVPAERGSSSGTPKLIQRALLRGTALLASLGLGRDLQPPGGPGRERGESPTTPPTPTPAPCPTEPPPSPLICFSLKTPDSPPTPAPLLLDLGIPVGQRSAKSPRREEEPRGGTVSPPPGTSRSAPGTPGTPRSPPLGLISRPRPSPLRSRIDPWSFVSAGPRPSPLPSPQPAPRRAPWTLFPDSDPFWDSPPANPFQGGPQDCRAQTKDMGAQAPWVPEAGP

[3] = Volume of distribution in Sprague-Dawley rat at 1 mg/kg, iv; type: ADME, organism-based; set-up: dose 1 mg/kg, route intravenous; settings: in vivo
Method in brief: (§2)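 Rat PK: iv dose into lateral tail vein in 3% DMSO/30% solutol/67% PBS; oral gavage in 50% Tween 80/40% propylene carbonate/10% propylene glycol, rats fasted overnight before oral dosing. Serial tail-vein blood at seven times over 6 h into heparinized tubes. Plasma protein-precipitated with acetonitrile, analysed with internal standard by LC-MS/MS. Bioavailability from iv versus po AUCs.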

[4] = target: Fibroblast growth factor receptor 1 (Homo sapiens, UniProt P11362); assay: Inhibition of human FGFR1 expressed in baculovirus insect cell system
[5] = Half life in Sprague-Dawley rat at 1 mg/kg, iv; type: ADME, organism-based; set-up: dose 1 mg/kg, route intravenous; settings: in vivo; method in brief: as §2
[6] = Clearance in Sprague-Dawley rat at 1 mg/kg, iv; type: ADME, organism-based; set-up: dose 1 mg/kg, route intravenous; settings: in vivo; method in brief: as §2
[7] = target: T3, Dual specificity mitogen-activated protein kinase kinase 4 (Homo sapiens, UniProt P45985); assay: Inhibition of human MKK4/7 expressed in baculovirus insect cell system
T3 sequence (P45985 whole entry): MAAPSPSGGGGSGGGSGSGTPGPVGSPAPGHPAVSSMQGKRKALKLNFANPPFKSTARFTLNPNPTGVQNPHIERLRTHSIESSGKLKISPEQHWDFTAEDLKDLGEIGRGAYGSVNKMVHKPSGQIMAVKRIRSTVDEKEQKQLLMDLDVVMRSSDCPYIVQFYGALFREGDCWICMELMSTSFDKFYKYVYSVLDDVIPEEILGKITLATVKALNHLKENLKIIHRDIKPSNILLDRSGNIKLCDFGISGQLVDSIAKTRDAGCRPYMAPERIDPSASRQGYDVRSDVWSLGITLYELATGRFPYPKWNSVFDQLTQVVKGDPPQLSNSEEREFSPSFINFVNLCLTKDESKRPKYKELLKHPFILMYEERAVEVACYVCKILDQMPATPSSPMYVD

[8] = target: High affinity nerve growth factor receptor (Homo sapiens, UniProt P04629); assay: Inhibition of human TrkA expressed in baculovirus insect cell system
[9] = target: c-Jun N-terminal kinase, JNK (Homo sapiens, UniProt P45983+P53779+P45984); assay: Inhibition of human JNK expressed in baculovirus insect cell system
Protein kinase C (PKC) = assay: Inhibition of human PKC expressed in baculovirus insect cell system
[10] = target: T1, Mitogen-activated protein kinase kinase kinase 9; assay: Inhibition of GST-fused human MLK1
Method in brief: (§3)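 GST fusions of human MLK kinase domains from baculovirus (50 ng MLK1_KD, 150 ng MLK2_KD/LZ, 100 ng MLK3_KD), substrate 500 µg/mL myelin basic protein. Buffer 20 mM Hepes pH 7.2, 5 mM EGTA, 15 mM MgCl2, 1 mM DTT, 25 mM β-glycerophosphate, 0.1% BSA, 2% DMSO.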
Target sequence in this assay (P80192 whole entry, the tested form may be a part): as the sequence (P80192 whole entry, looked up, the tested form may be a part) above

[11] = target: Mitogen-activated protein kinase 14 (Homo sapiens, UniProt Q16539); assay: Inhibition of human P38alpha expressed in baculovirus insect cell system
[12] = target: Vascular endothelial growth factor receptor 3 (Homo sapiens, UniProt P35916); assay: Inhibition of human VEGFR3 expressed in baculovirus insect cell system
Vascular endothelial growth factor receptor 3, sequence (P35916 whole entry): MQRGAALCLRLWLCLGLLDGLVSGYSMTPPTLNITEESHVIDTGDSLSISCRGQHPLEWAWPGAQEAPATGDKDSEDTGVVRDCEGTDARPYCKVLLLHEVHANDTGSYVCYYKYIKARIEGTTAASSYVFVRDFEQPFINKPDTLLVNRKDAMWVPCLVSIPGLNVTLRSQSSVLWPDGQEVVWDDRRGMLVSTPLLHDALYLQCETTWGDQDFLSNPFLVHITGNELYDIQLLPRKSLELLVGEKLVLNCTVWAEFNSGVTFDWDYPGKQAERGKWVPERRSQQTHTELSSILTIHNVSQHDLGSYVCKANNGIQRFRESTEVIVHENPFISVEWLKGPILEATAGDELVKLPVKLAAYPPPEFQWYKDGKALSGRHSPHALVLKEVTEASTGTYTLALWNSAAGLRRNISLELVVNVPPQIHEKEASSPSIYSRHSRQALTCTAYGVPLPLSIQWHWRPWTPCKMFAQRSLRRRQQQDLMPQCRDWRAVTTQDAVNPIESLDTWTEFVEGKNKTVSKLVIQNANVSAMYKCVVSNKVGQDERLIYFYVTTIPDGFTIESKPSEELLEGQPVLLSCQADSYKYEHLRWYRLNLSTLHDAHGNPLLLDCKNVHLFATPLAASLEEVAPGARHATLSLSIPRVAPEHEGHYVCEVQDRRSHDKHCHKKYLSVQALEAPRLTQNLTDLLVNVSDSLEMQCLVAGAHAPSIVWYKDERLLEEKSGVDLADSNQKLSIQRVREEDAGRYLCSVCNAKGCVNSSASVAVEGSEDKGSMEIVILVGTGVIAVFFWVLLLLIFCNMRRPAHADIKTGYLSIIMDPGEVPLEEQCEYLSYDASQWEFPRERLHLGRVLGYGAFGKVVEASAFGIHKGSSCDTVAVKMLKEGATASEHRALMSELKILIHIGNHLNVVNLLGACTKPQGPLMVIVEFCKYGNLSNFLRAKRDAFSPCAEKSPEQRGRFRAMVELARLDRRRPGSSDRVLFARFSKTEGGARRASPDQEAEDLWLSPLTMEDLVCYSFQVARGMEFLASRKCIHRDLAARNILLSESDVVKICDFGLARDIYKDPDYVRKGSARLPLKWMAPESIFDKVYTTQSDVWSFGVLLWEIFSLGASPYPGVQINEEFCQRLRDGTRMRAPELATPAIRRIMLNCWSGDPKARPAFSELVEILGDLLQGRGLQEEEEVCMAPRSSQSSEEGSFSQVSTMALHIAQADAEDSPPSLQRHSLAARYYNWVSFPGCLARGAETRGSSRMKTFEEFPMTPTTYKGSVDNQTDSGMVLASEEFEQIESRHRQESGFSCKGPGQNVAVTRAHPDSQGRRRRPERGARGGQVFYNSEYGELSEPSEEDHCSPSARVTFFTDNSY

[13] = target: Tyrosine-protein kinase Fyn (Homo sapiens, UniProt P06241); assay: Inhibition of human Fyn kinase expressed in baculovirus insect cell system
[14] = AUC in Sprague-Dawley rat at 1 mg/kg, iv; type: ADME, organism-based; set-up: dose 1 mg/kg, route intravenous; settings: plasma
Method in brief: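 Single intravenous dose into the lateral tail vein in 3% DMSO, 30% solutol and 67% phosphate-buffered saline. Serial heparinized blood samples were taken from the lateral tail vein at seven times over 6 h. Plasma was separated by centrifugation, deproteinized with acetonitrile and analysed for drug against an internal standard by LC-MS/MS.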

SH-SY5Y = assay: Neuroprotective activity against human SH-SY5Y cells assessed as inhibition of MPP+-induced cell death; type: functional, cell-based
[15] = Half life in Sprague-Dawley rat at 5 mg/kg, po; type: ADME, organism-based; set-up: dose 5 mg/kg, route oral; settings: in vivo; method in brief: as §2
[16] = target: T1, Mitogen-activated protein kinase kinase kinase 9; assay: Inhibition of GST-fused human MLK1 expressed in CHO cells assessed as MKK4 phosphorylation; type: cell-based
Method in brief: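 CHO cells transfected with MLK1 plus dominant-negative MKK4 cDNA; phospho-MKK4 quantified by ELISA; IC50 derived.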
Target sequence in this assay (P80192 whole entry, the tested form may be a part): as the sequence (P80192 whole entry, looked up, the tested form may be a part) above

[17] = Oral bioavailability in Sprague-Dawley rat at 5 mg/kg; type: ADME, organism-based; settings: in vivo; method in brief: as §2
Mus musculus [18] = assay: Neuroprotective activity against MPTP-induced loss of striatal dopamine markers in po dosed mouse administered twice daily; type: functional, organism-based
Method in brief: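 Mouse MPTP neurotoxicity: low dose 20 mg/kg sc, assessing striatal DA terminals by GBR-12935 binding; high dose 40 mg/kg sc, assessing striatal DA markers and substantia nigra cell bodies by TH immunoreactivity. Test compounds given orally, q.d. or b.i.d.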

Cyclin-dependent kinase = assay: Inhibition of human CDK expressed in baculovirus insect cell system
[19] = Plasma concentration in mouse at 6.7 mg/kg, po administered 2 hrs before MPTP challenge followed by 40 mg/kg, sc 2 hrs after MPTP challenge; type: ADME, organism-based; settings: other: po followed by sc
Method in brief: (§4)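 Mice dosed orally at 6.7 mg/kg 2 h before and 2 h after MPTP (40 mg/kg sc). Substantia nigra dissected 2 h after second dose; pMKK4 measured by immunoblot against treated and control groups. Plasma drug levels taken 2 h after dosing (4 h post-MPTP).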

[20] = target: Serine/threonine-protein kinase Chk1/2 (Homo sapiens, UniProt O96017+O14757); assay: Inhibition of human CHK1/2 expressed in baculovirus insect cell system
[21] = target: Vascular endothelial growth factor receptor 1 (Homo sapiens, UniProt P17948); assay: Inhibition of human VEGFR1 expressed in baculovirus insect cell system
[22] = Inhibition of human IRK expressed in baculovirus insect cell system
Mus musculus [23] = assay: Inhibition of MPTP-induced increase in pMKK4 levels in mouse at 6.7 mg/kg, po administered 2 hrs before MPTP challenge followed by 40 mg/kg, sc 2 hrs after MPTP challenge; type: functional; set-up: Activity: scale not given: the % may be the effect or the level left; method in brief: as §4
[24] = target: Vascular endothelial growth factor receptor 2 (Homo sapiens, UniProt P35968); assay: Inhibition of human VEGFR2 expressed in baculovirus insect cell system
Vascular endothelial growth factor receptor 2, sequence (P35968 whole entry): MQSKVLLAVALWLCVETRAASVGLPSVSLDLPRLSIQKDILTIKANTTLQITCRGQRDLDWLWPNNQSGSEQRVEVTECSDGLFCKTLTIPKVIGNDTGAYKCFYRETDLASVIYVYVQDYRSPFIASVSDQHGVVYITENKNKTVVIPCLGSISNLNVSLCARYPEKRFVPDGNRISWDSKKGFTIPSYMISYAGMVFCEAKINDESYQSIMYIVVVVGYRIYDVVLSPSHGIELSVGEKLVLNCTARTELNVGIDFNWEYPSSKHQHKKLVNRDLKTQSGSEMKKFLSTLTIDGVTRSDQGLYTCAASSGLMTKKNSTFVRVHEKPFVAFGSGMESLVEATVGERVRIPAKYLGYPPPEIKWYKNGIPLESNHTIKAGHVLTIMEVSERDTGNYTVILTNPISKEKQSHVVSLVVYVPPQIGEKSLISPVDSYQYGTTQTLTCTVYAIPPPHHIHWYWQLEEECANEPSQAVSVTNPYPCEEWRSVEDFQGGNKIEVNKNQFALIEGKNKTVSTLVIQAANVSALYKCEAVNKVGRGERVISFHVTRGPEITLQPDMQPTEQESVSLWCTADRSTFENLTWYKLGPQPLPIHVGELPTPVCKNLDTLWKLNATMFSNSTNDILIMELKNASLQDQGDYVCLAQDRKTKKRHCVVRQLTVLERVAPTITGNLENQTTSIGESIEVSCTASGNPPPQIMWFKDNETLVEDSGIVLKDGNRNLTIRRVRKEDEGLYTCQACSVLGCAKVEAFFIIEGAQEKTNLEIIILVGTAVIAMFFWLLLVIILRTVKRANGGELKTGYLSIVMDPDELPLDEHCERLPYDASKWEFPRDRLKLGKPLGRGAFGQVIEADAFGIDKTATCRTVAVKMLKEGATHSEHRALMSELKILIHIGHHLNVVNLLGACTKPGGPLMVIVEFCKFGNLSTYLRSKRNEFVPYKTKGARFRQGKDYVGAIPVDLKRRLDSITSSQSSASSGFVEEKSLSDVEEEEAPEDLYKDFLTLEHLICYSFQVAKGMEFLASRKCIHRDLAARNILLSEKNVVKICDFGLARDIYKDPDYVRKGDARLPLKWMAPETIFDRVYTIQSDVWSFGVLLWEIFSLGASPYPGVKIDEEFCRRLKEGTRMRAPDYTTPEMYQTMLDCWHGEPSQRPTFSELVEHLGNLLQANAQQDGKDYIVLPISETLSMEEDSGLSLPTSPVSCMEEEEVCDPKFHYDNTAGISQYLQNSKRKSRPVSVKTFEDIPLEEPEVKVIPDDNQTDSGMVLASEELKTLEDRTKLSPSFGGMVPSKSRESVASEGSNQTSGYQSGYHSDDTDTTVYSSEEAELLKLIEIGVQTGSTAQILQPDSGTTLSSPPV

[25] = Cmax in Sprague-Dawley rat at 5 mg/kg, po; type: ADME, organism-based; set-up: dose 5 mg/kg, route oral; settings: in vivo; method in brief: as §2
[26] = Metabolic stability in rat liver S9 fraction after 2 hrs in presence of NADPH; type: ADME, subcellular; settings: read-out: Stability
Method in brief: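 Incubated 2 h in rat liver S9 preparation with NADPH; percent parent remaining reported.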

[27] = target: T2, Mitogen-activated protein kinase kinase kinase 11; assay: Inhibition of GST-fused human MLK3; method in brief: as §3
Target sequence in this assay (Q16584 whole entry, the tested form may be a part): as the sequence (Q16584 whole entry, looked up, the tested form may be a part) above

[28] = target: Mitogen-activated protein kinase kinase kinase 10 (Homo sapiens, UniProt Q02779); assay: Inhibition of human MLK2 expressed in baculovirus insect cell system
Method in brief: as §3, with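 “DMSO. […] 15 min at 37 °C, TCA precipitation, scintillation counting. IC50 by variable-slope sigmoidal fit, average of duplicates within 20%.” for “DMSO.”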

[29] = AUC in Sprague-Dawley rat at 5 mg/kg, po; type: ADME, organism-based; set-up: dose 5 mg/kg, route oral; settings: plasma
Method in brief: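 Rats were fasted overnight, then dosed by oral gavage in 50% Tween 80, 40% propylene carbonate and 10% propylene glycol. Serial heparinized blood samples were taken from the lateral tail vein at seven times over 6 h. Plasma was deproteinized with acetonitrile and analysed for drug against an internal standard by LC-MS/MS.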

Vd [3]: 2 L/kg | IC50 [4]: > 10000 nM | half-life [5]: 48 min | clearance [6]: 28 mL/min/kg | IC50 [7]: > 3000 nM | IC50 [8]: 1050 nM | IC50 [9]: > 30000 nM | IC50 (Protein kinase C (PKC)): > 6000 nM | IC50 [10]: 26 nM | IC50 [11]: > 10000 nM | IC50 [12]: 2460 nM | IC50 [13]: 1190 nM | AUC [14]: 579 ng·h/mL | half-life [15]: 66 min | IC50 [16]: 33 nM | bioavailability [17]: 37% | IC50 (Cyclin-dependent kinase): > 10000 nM | concentration at 2 h [19]: 580 nM | IC50 [20]: > 10000 nM | IC50 [21]: > 10000 nM | IC50 [24]: 3380 nM | Cmax [25]: 339 ng/mL | remaining at 2 h [26]: 44% | IC50 [27]: 65 nM | IC50 [28]: 1860 nM | AUC [29]: 1070 ng·h/mL
Structure (SMILES): CC(C)Oc1ccc2c(c1)CCc1c-2c2c(c3c4ccccc4n(CCO)c13)CNC2=O
IC50 (SH-SY5Y): 43 nM | Activity (Mus musculus [18]): Active | IC50 [22]: > 10000 nM | Activity (Mus musculus [23]): 64%

IC50 [10]: 66 nM | IC50 [16]: 196 nM | IC50 [27]: 159 nM
Structure (SMILES): CC(C)Oc1ccc2c(c1)CCc1c-2c2c(c3c1[nH]c1ccccc13)CNC2=O

Second part, the compound before the results:

Structure (SMILES): N#CCCCOc1ccc2c(c1)CCc1c-2c2c(c3c4ccccc4n(CCO)c13)CNC2=O
inhibition [1]: 58% | inhibition [2]: 46%

Structure (SMILES): N#CCOc1ccc2c(c1)CCc1c-2c2c(c3c4ccccc4n(CCO)c13)CNC2=O
inhibition [1]: 30% | inhibition [2]: 8%

Structure (SMILES): O=C1NCc2c1c1c(c3c2c2ccccc2n3CCO)CCc2cc(OCc3ccccn3)ccc2-1
inhibition [1]: 36% | inhibition [2]: 30%
